Each block holds one compound with its values, some of them ahead of it.
How the values were obtained:
[1] = biological target: Serine-protein kinase ATM (Homo sapiens) (UniProt Q13315); experiment: Inhibition of human recombinant ATM at 500 nM in presence of ATP by radiometric assay relative to control
Method in brief: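 Panel of 327 recombinant human kinases, each assayed in vitro by radiometric activity assay in duplicate at a single inhibitor concentration per compound, chosen with reference to its ULK1 inhibition. Activity remaining was expressed as percent of vehicle control, and percent inhibition was calculated as 100 minus percent activity remaining.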

[2] = biological target: Casein kinase I isoform gamma-3 (Homo sapiens) (UniProt Q9Y6M4); experiment: Inhibition of human recombinant CK1g3 at 500 nM related to control ULK1
[3] = biological target: ALK tyrosine kinase receptor (Homo sapiens) (UniProt Q9UM73); experiment: Inhibition of human recombinant ALK at 40 nM in presence of ATP by radiometric assay relative to control
ALK tyrosine kinase receptor (Homo sapiens), sequence (Q9UM73 19-1620 limits assumed): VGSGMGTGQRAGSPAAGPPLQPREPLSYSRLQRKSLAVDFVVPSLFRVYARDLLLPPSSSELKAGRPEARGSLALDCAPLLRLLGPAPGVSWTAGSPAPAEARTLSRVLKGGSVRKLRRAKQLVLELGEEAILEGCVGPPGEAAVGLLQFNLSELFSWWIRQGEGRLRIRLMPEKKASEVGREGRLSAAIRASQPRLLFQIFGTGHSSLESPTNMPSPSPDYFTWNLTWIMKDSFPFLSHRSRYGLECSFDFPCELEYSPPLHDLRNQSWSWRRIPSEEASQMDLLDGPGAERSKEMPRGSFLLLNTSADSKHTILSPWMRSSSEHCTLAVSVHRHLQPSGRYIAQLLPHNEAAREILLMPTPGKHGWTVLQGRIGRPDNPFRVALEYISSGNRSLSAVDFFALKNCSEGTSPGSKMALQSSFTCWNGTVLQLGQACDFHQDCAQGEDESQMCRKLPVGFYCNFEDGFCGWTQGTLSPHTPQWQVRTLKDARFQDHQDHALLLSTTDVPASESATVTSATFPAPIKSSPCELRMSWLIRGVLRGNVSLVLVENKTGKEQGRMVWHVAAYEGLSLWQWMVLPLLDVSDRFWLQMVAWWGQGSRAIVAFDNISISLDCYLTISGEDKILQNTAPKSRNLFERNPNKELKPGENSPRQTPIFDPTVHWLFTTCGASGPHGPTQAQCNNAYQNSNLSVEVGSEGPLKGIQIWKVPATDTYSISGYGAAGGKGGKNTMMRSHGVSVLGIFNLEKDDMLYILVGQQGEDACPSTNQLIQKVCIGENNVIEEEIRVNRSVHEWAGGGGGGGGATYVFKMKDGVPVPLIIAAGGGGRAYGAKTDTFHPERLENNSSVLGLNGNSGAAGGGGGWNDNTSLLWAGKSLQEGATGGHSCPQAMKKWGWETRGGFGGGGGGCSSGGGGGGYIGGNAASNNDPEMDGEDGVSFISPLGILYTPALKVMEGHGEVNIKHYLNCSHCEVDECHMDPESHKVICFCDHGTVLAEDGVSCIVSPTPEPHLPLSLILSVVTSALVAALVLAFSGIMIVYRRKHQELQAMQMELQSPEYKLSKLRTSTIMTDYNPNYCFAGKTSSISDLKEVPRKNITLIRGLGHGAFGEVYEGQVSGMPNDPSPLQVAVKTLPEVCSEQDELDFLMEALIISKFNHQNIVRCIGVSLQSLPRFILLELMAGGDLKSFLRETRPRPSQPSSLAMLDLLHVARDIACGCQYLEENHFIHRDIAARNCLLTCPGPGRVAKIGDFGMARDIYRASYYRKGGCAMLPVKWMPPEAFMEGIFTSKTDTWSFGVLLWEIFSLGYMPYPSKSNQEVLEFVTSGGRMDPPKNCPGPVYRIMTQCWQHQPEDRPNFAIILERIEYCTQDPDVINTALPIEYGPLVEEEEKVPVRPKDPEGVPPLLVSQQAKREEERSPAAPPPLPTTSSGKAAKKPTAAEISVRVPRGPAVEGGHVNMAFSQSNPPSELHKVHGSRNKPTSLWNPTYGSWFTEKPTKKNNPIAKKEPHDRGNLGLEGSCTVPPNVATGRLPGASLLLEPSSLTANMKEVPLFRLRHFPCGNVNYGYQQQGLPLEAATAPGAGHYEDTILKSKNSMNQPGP
Method in brief: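 Panel of 327 recombinant human kinases in radiometric activity assays, each screened in duplicate at a single inhibitor concentration; percent activity remaining relative to vehicle control, percent inhibition taken as 100 minus activity remaining.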

[4] = biological target: T1, Eukaryotic translation initiation factor 2-alpha kinase 3 (Homo sapiens) (UniProt Q9NZJ5); experiment: Inhibition of human recombinant PEK at 15 nM in presence of ATP by radiometric assay relative to control
T1 sequence (whole entry): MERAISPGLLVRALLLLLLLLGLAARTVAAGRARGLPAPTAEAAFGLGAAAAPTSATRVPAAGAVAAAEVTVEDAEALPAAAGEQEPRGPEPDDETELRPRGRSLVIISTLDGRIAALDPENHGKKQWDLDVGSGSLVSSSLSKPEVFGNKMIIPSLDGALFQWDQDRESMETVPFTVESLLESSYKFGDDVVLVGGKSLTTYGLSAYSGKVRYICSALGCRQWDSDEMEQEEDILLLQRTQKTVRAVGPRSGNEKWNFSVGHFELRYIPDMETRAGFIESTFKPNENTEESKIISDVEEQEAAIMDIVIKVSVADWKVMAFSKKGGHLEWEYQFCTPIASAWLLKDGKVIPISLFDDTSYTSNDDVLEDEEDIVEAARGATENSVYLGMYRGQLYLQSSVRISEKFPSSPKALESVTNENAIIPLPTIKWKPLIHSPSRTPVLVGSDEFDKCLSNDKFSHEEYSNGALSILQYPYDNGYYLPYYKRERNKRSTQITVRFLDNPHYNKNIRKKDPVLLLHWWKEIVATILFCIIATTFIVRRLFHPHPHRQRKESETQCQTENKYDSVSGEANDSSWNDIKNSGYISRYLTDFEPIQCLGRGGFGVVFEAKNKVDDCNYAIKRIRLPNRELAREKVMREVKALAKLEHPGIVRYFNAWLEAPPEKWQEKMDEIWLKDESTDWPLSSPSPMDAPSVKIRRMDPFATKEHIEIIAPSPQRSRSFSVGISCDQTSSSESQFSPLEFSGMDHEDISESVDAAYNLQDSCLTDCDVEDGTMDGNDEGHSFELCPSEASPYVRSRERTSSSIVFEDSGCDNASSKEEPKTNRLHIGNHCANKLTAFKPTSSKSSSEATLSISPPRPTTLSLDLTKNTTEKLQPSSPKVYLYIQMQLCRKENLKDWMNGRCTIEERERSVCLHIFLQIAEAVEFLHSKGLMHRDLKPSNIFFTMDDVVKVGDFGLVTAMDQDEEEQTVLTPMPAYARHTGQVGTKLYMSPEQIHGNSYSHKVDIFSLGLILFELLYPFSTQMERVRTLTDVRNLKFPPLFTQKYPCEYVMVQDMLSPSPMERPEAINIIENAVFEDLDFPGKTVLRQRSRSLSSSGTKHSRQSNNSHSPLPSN

[5] = biological target: Serine/threonine-protein kinase D2 (Homo sapiens) (UniProt Q9BZL6); experiment: Inhibition of human recombinant PKD2 at 15 nM related to control ULK1
[6] = biological target: T2, Ephrin type-B receptor 4 (Homo sapiens) (UniProt P54760); experiment: Inhibition of human recombinant EphB4 at 15 nM related to control ULK1
T2 sequence (whole entry): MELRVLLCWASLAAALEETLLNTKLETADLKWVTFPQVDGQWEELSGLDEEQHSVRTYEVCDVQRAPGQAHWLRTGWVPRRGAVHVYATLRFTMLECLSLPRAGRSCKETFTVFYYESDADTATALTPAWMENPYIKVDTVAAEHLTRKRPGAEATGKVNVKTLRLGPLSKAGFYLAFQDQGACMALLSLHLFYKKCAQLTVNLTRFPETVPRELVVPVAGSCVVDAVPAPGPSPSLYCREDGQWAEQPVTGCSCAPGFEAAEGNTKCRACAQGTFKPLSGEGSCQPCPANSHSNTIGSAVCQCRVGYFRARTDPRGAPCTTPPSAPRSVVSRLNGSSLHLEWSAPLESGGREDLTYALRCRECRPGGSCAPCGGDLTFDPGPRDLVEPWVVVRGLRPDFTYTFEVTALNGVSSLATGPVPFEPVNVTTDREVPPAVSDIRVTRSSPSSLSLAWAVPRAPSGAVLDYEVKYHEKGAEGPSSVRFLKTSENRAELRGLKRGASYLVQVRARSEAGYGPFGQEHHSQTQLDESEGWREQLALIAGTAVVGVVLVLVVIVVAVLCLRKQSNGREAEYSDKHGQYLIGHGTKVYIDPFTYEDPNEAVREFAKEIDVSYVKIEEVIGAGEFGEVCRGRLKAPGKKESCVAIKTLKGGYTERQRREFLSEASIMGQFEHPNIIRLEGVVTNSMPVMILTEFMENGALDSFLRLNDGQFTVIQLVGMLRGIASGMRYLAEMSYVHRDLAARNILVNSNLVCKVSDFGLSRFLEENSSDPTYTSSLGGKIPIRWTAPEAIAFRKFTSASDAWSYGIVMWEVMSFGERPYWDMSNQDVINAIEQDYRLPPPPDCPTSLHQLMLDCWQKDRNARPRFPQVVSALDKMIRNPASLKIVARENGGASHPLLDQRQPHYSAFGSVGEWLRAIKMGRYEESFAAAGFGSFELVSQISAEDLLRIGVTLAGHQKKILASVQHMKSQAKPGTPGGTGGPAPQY

[7] = biological target: Protein-tyrosine kinase 6 (Homo sapiens) (UniProt Q13882); experiment: Inhibition of human recombinant BRK at 15 nM related to control ULK1
Protein-tyrosine kinase 6 (Homo sapiens), sequence (Q13882 whole entry, looked up): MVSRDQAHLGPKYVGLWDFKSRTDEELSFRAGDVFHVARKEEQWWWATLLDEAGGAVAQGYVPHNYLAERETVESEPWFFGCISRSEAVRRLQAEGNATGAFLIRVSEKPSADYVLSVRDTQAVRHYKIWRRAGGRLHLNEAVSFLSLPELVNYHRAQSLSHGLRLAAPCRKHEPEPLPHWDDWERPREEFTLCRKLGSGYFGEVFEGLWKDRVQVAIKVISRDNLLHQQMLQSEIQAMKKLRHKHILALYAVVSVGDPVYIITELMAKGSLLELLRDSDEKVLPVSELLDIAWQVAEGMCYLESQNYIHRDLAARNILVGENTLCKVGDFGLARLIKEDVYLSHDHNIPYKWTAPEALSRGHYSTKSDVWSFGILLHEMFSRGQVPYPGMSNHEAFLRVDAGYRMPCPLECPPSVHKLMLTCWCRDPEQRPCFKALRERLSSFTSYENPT

Serine-protein kinase ATM (Homo sapiens), sequence (Q13315 whole entry): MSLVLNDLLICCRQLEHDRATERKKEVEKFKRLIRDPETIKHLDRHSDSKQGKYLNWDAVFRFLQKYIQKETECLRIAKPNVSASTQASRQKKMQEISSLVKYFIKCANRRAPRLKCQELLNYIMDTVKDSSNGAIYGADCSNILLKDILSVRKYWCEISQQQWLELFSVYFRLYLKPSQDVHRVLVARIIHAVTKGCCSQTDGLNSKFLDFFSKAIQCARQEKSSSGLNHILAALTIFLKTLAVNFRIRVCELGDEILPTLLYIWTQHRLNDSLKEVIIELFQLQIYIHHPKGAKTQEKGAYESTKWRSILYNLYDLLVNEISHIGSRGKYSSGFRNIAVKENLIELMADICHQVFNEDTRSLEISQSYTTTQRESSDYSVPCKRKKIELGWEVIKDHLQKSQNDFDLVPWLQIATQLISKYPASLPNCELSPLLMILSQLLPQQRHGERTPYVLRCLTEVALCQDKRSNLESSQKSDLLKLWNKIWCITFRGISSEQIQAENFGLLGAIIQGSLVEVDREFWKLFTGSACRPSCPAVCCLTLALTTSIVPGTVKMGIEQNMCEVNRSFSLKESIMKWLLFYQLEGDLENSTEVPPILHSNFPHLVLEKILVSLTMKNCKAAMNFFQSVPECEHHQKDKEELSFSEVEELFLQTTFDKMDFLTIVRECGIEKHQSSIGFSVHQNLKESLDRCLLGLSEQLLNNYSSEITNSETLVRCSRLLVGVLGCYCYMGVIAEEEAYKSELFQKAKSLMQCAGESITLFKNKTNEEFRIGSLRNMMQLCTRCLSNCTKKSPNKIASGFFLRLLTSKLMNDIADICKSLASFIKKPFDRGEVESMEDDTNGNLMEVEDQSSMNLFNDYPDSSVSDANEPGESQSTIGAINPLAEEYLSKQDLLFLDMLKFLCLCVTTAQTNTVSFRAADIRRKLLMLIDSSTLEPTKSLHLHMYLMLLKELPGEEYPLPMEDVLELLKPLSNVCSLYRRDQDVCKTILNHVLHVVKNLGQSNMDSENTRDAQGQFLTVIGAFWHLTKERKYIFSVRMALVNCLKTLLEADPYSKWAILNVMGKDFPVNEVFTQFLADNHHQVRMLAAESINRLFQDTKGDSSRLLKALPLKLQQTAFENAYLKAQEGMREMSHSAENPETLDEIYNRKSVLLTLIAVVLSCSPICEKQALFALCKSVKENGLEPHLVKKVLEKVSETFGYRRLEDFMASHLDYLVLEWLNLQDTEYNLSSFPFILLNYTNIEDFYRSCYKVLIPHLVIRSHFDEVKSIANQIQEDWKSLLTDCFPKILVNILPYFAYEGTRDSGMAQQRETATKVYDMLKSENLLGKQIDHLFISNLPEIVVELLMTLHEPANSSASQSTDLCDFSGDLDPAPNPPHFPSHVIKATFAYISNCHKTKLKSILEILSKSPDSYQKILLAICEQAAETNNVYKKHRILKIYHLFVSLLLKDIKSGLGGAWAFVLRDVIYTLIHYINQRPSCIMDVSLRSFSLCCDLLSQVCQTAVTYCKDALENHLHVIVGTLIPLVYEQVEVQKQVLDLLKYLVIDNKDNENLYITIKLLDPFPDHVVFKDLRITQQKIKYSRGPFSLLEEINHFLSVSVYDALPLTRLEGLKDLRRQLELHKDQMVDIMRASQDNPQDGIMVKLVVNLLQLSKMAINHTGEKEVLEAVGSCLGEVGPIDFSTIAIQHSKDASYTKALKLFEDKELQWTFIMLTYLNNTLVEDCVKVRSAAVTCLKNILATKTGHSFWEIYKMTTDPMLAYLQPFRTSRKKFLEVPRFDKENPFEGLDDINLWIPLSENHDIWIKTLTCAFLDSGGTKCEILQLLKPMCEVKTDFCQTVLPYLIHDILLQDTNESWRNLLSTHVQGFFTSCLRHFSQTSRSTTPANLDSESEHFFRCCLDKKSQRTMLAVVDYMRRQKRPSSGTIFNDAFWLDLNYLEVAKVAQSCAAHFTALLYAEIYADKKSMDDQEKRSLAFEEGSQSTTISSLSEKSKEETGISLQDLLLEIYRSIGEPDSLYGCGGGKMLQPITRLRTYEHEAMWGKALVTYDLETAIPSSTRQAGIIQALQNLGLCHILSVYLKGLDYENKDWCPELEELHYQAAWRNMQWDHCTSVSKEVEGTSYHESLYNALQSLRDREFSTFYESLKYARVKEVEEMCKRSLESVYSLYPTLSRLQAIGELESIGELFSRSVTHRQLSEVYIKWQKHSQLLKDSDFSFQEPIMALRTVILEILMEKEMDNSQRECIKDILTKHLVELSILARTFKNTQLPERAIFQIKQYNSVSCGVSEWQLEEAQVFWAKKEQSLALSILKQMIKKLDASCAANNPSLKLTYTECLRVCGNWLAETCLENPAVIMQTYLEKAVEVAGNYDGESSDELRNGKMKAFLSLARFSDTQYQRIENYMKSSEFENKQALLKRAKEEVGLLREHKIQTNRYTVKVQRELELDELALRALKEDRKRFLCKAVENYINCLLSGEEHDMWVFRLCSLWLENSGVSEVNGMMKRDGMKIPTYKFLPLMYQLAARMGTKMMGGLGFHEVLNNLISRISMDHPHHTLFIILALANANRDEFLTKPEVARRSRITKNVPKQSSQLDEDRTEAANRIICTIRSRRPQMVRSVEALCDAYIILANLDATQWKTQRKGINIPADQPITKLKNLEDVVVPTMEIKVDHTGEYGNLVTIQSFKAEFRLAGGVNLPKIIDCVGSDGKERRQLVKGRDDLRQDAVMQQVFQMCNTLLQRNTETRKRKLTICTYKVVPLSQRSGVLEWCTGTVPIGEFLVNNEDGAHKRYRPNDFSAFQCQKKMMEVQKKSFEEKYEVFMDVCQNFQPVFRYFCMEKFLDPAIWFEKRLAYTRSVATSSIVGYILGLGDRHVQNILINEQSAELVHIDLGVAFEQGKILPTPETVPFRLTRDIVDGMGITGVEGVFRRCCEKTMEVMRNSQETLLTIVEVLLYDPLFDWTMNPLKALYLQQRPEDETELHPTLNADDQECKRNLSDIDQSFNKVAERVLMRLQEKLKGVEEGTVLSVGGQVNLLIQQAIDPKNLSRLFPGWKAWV

inhibition [1]: 2% | fold change (FC) [2]: 0
Compound: CNC(=O)c1ccccc1Oc1nc(Nc2cc(OC)c(OC)c(OC)c2)ncc1Br

inhibition [3]: 0%
Compound: O=C(N[C@@H](C1CC1)C(F)(F)F)c1cc(-c2cnn3cc(-c4ccc(F)cc4)cnc23)cs1

inhibition [4]: 0% | fold change (FC) [5]: 0 | fold change (FC) [6]: 0.03 | fold change (FC) [7]: 0.09
Compound: CC(C)[C@H](NC(=O)c1cc(-c2cnn3cc(-c4ccc(OCCN5CCCCC5)cc4)cnc23)cs1)C(F)(F)F
